Experimental data from different studies.
Target: Activin receptor type-1B (ACVR1B, Homo sapiens, UniProt P36896)
Sequence (P36896 24-505, as in one of the studies): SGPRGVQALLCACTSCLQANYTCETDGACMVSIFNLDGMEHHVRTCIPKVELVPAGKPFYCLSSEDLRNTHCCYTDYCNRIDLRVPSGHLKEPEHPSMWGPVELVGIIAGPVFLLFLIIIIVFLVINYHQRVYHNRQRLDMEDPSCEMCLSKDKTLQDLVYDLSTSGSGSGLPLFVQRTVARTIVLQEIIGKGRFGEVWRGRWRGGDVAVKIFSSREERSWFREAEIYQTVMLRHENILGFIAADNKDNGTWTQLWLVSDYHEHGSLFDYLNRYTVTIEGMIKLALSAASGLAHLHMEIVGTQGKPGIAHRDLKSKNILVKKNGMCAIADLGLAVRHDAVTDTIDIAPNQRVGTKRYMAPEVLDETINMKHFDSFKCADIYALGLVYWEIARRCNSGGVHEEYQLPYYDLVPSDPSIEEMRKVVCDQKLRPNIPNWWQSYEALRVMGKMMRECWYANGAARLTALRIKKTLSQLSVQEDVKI

For `O=C1Nc2ccc(Cl)cc2C1=Cc1cc(Cl)c(O)c(Cl)c1`, the remaining signal was 127% (cell-free assay; 0.5 µM).
The remaining binding of `CS(=O)(=O)c1cc(C2(NC(=O)c3cncc4c3cnn4-c3ccc(F)cc3)CC2)ccn1` is reported as 100% (cell-free assay, competition with immobilised ligand; 1 µM).
For `Clc1ccc(Nc2nnc(Cc3ccncc3)c3ccccc23)cc1`, the remaining signal was 108% (cell-free assay; 0.5 µM).
For `O=C(Nc1cnn(-c2csc(C(=O)NC3COC3)c2)c1)Nc1c(F)cccc1Cl`, the remaining activity was 82% (enzyme activity, inhibitor; 5 µM).
With `O=C(NC[C@@H]1[C@H]2CN(C(=O)OCc3cc(C(F)(F)F)cc(C(F)(F)F)c3)C[C@@H]12)c1ccc2[nH]nnc2c1` the remaining binding was 100% (cell-free assay, competition with immobilised ligand; 1 µM).
For `O=C(Nc1cnn(-c2csc(C(=O)NC3COC3)c2)c1)Nc1ccccc1Cl`, the remaining activity was 124% (enzyme activity, inhibitor; 5 µM).
With `Cn1c2c(c3ccc(Cl)c(Cl)c31)C(C#N)C1(CCNCC1)NC2=O` (racemic) the ΔTm was -0.1 °C (thermal stability, DSF; 10 µM).
The remaining binding of `Cn1cc(Cl)c2c(Oc3c(F)cc(Nc4cc(Cl)nc(N)n4)cc3F)ccnc21` is reported as 98% (cell-free assay, competition with immobilised ligand; 0.1 µM).
The remaining signal of `CCN(CC)CCNC(=O)c1c(C)[nH]c(/C=C2\C(=O)Nc3ccc(F)cc32)c1C` is reported as 101% (cell-free assay; 0.5 µM).
`COc1cc2ncnc(Nc3ccc(Oc4ccccc4)cc3C)c2cc1OC` has an inhibition of -2% (enzyme activity, inhibitor; 1 µM).
`Cc1ccc(C(=O)Nc2ccc(CN3CCN(C)CC3)c(C(F)(F)F)c2)cc1C#Cc1cnc2cccnn12` gave a remaining activity of 100% (enzyme activity; 23.5 nM).
For `COc1cc(Cl)c(C(=O)N[C@@H](CN[C@H]2CC[C@@H](N)CC2)Cc2ccc(C#N)cc2)cc1-c1ccc(CN[C@H](C)c2ccc(C)cc2)o1`, the remaining activity was 92% (enzyme activity, inhibitor; 1 µM).
`CN(C)C1CCN(CC#Cc2nn(C3CCCC3)c3nc(NCc4ccccc4)ncc23)C1` (stereo not drawn) has an inhibition of 0% (enzyme activity, inhibitor, FRET; 0.1 µM).
For `O=C(N1CCS(=O)(=O)CC1)N1C[C@H](c2ccc(OC(F)(F)F)cc2)C[C@H](c2nc(C3CC3)no2)C1`, the remaining binding was 100% (cell-free assay, competition with immobilised ligand; 1 µM).
The remaining activity of `CC(C)(C)c1nc2c(s1)c1nc(N)ncc1c1ccc(NS(=O)(=O)c3c(F)cccc3F)c(F)c12` is reported as 84% (enzyme activity, inhibitor, radiometric; 1 µM).
`Cc1cc(NC(=O)c2cccc3cc(-c4cccc5[nH]nc(N)c45)ccc23)ccc1F` has an activity vs control of 103% (enzyme activity, inhibitor; 0.1 µM).
`c1ccc(N2CCN(Cc3nc4ccccc4[nH]3)CC2)nc1` has a remaining binding of 85% (cell-free assay, competition with immobilised ligand; 1 µM).
The remaining activity of `CCCOc1ccc(OC)c(F)c1C(=O)c1ccc(C(=O)N[C@@H]2CNC[C@H]2NC(=O)c2ccc3[nH]ncc3c2)cc1` is reported as 91% (enzyme activity, inhibitor; 10 µM).
With `O=C(O)[C@@H]1[C@@H](Cn2nnc3ccccc3c2=O)CC[C@H]1C(=O)c1ccc(OCCC2CCOCC2)cc1` the remaining binding was 100% (cell-free assay, competition with immobilised ligand; 1 µM).
For `Nc1ncnc2occ(-c3ccc(NC(=O)Nc4cc(C(F)(F)F)ccc4F)cc3)c12`, the remaining signal was 99% (cell-free assay; 20 µM).
`Cn1c2c(c3ccc(Cl)c(Cl)c31)C(C#N)C1(CCOCC1)NC2=O` (stereo not drawn) gave a ΔTm of 0.2 °C (thermal stability, DSF; 10 µM).
The inhibition of `CNC(=O)c1cc(Oc2ccc(NC(=O)Nc3ccc(Cl)c(C(F)(F)F)c3)cc2)ccn1` is reported as -6% (cell-free assay, inhibitor; 0.3 µM).
For `Cn1c2c(Cl)c(Cl)ccc2c2cc(N)[nH]c(=O)c21`, the ΔTm was 3.9 °C (thermal stability, DSF; 10 µM).
`CS(=O)(=O)Nc1cccc(-c2csc(NC(=O)CSc3nc4nccnc4c(=O)n3CCc3ccccc3)n2)c1` gave an inhibition of 2% (enzyme activity, inhibitor; 10 µM).
With `CCCS(=O)(=O)Nc1ccc(F)c(C(=O)c2c[nH]c3ncc(-c4ccc(Cl)cc4)cc23)c1F` the inhibition was under 10% (enzyme activity, inhibitor; 1 µM).
For `CN1CCN(c2cnc3c(C4CCN(C(=O)c5ccc(OC(F)(F)F)cc5N)CC4)ncnc3c2)CC1`, the remaining binding was 79% (cell-free assay, competition with immobilised ligand; 1 µM).
With `Cc1ccc(Nc2nccc(N(C)c3ccc4c(C)n(C)nc4c3)n2)cc1S(N)(=O)=O` the inhibition was 17% (cell-free assay, inhibitor; 10 µM).
The inhibition of `COc1cc(-c2cc(-c3ccc(N4CCNCC4)cc3)cnc2C)cc(OC)c1OC` is reported as 36% (enzyme activity, inhibitor; 1 µM).
`C[C@@H](c1cccc(C#N)c1)n1cc(Cl)cc(C(N)=O)c1=N` has a remaining binding of 100% (cell-free assay, competition with immobilised ligand; 1 µM).
With `CC1(C)NC(=O)c2[nH]c3c(Cl)c(Cl)ccc3c2C1C#N` (stereo not drawn) the ΔTm was 1.6 °C (thermal stability, DSF; 10 µM).
